Results reported in ChEMBL document CHEMBL4130403, “Thermoactinoamide A, an Antibiotic Lipophilic Cyclopeptide from the Icelandic Thermophilic Bacterium Thermoactinomyces vulgaris” (2017).
Values after ≈ are worked out from the molar mass of the structure shown. Active and inactive are the calls of the source. No cut-off for these calls is given here.

Tests used:
Bacillus cereus [1] = test: Antibacterial activity against Bacillus cereus ATCC 14579 measured after overnight incubation; format: functional, organism-based
Outline: (§1)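 Broth microdilution (liquid growth inhibition) in 96-well plates. Overnight Luria Bertoni preculture from one colony at 37 °C with stirring, adjusted to OD620 0.03; 200 μL suspension added to 2-fold serial dilutions of peptide. Plates incubated overnight at 34 °C with shaking (450 rpm), read at OD620. MIC = lowest concentration giving complete growth inhibition; triplicate; gentamicin positive control.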

Pseudomonas aeruginosa [2] = test: Antibacterial activity against Pseudomonas aeruginosa ATCC 13388 measured after overnight incubation; format: functional, organism-based; outline: as §1
Enterococcus faecalis [3] = test: Antibacterial activity against Enterococcus faecalis ATCC 29212 measured after overnight incubation; format: functional
Outline: (§2)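 Liquid growth inhibition in 96-well microplates. Each strain was precultured overnight in Luria Bertoni at 37 °C with stirring, then diluted to 0.03 OD at 620 nm. 200 μL of this suspension was added to wells holding 2-fold serial dilutions of peptide. Plates were incubated overnight at 34 °C with shaking at 450 rpm and read at 620 nm. MIC, run in triplicate, is the lowest concentration giving complete growth inhibition.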

Staphylococcus aureus = test: Antibacterial activity against Staphylococcus aureus ATCC 6538 measured after overnight incubation; format: functional; outline: as §2
Bacillus cereus [4] = test: Antibacterial activity against Bacillus cereus ATCC 14579 up to 140 uM measured after overnight incubation; format: functional, organism-based; outline: as §2
Escherichia coli [5] = test: Antibacterial activity against Escherichia coli ATCC 8739 up to 140 uM measured after overnight incubation; format: functional, organism-based; outline: as §2
Pseudomonas aeruginosa [6] = test: Antibacterial activity against Pseudomonas aeruginosa ATCC 13388 up to 140 uM measured after overnight incubation; format: functional, organism-based; outline: as §2
Klebsiella pneumoniae [7] = test: Antibacterial activity against Klebsiella pneumoniae ATCC 11296 up to 140 uM measured after overnight incubation; format: functional, organism-based; conditions: Klebsiella pneumoniae subsp. ozaenae; outline: as §2
Enterococcus faecalis [8] = test: Antibacterial activity against Enterococcus faecalis ATCC 29212 up to 140 uM measured after overnight incubation; format: functional, organism-based; outline: as §2
Klebsiella pneumoniae [9] = test: Antibacterial activity against Klebsiella pneumoniae ATCC 11296 measured after overnight incubation; format: functional, Klebsiella pneumoniae subsp. ozaenae; outline: as §2
Escherichia coli [10] = test: Antibacterial activity against Escherichia coli ATCC 8739 measured after overnight incubation; format: functional; outline: as §2

## GENTAMICIN
Bacillus cereus [1]
  MIC: 17.2 µM
Pseudomonas aeruginosa [2]
  MIC: 10.5 µM

## CC1(C)S[C@@H]2[C@H](NC(=O)[C@H](N)c3ccccc3)C(=O)N2[C@H]1C(=O)O [AMPICILLIN]
Enterococcus faecalis [3]
  MIC: 4.59 µM (≈ 1.6 µg/mL)
Staphylococcus aureus
  MIC: 0.11 µM (≈ 0.0384 µg/mL)

## CC[C@H](C)[C@H]1NC(=O)[C@H](CC(C)C)NC(=O)[C@@H](CC(C)C)NC(=O)[C@H](CC(C)C)NC(=O)[C@H](C(C)C)NC(=O)[C@@H](Cc2ccc(O)cc2)NC1=O
Bacillus cereus [4]
  Activity: inactive
Escherichia coli [5]
  Activity: inactive
Staphylococcus aureus
  MIC: 35 µM (≈ 25 µg/mL)
Pseudomonas aeruginosa [6]
  Activity: inactive
Klebsiella pneumoniae [7]
  Activity: inactive
Enterococcus faecalis [8]
  Activity: inactive

## O=C(N[C@H](CO)[C@H](O)c1ccc([N+](=O)[O-])cc1)C(Cl)Cl [CHLORAMPHENICOL]
Klebsiella pneumoniae [9]
  MIC: 3.17 µM (≈ 1.02 µg/mL)
Escherichia coli [10]
  MIC: 19.3 µM (≈ 6.24 µg/mL)
